Assay results taken from publication PMC9635392 (International Journal of Nanomedicine, 2022).
Structures can show the parent of a compound that is named as a salt.

Legend:
[1] = test system: PLC/PRF/5 hepatocellular carcinoma cells; assay: MTT cytotoxicity assay; format: cell-based, Human
Summary of the method: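 PLC/PRF/5 cells grown in DMEM with 10% FBS and penicillin/streptomycin at 37°C, 5% CO2. Seeded at 7×10^3 cells/well in triplicate and left 24 h. Treated 24 h or 48 h with test compound (DMSO stock diluted in DMEM) or nanoparticle formulations (DMEM-suspended, sonicated 10 min). MTT added for 3 h, formazan dissolved in isopropanol, A570 read. Untreated cells set at 100%. IC50 from curve fitting.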

Swiss albino mice = assay: In vivo biodistribution study; conditions: 5 mg/kg intravenously

`CNC(=O)c1cc(Oc2ccc(NC(=O)Nc3ccc(Cl)c(C(F)(F)F)c3)cc2)ccn1` [SRFT, Sorafenib tosylate] was tested, and the IC50 ([1]; Homo sapiens, PLC-PRF-5) was 6 to 8 µM, the “cytotoxicity” value ([1]; PLC/PRF/5, 4–12 µM, 24 h and 48 h) was “concentration-dependent cytotoxicity” and the “sorafenib distribution liver vs kidneys, first hour” value (Swiss albino mice; 1 h) was “accumulated in the kidneys was higher compared to liver”. For the same compound, the “sorafenib distribution liver vs kidneys at 48 h” value (Swiss albino mice; 48 h) was “in kidneys at 48 h was higher than in the liver”.
